Calls of active or inactive are those of the source. The rule behind the calls is not given here.
What was measured:
[1] = Antiproliferative activity against human HL60/MX2 cells after 48 hrs by MTT assay; type: functional, cell-based; conditions: HL60/MX2, 48 h
In short: (§1)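 Cells seeded at 5000 per well and left overnight, then exposed to increasing concentrations (0-50 μM) for 48 h. […] HL-60/MX2 is a mitoxantrone-selected HL-60 derivative with reduced Topo IIα/β.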

[2] = system: HeLa; experiment: Antiproliferative activity against human HeLa cells after 48 hrs by MTT assay; type: functional, cell-based; in short: as §1
[3] = biological target: T1, DNA topoisomerase 1 (Homo sapiens) (UniProt P11387); experiment: Inhibition of recombinant human topoisomerase 1-mediated relaxation of supercoiled pBR322 DNA at 50 uM incubated for 30 mins by agarose gel electrophoresis
T1 sequence (whole entry): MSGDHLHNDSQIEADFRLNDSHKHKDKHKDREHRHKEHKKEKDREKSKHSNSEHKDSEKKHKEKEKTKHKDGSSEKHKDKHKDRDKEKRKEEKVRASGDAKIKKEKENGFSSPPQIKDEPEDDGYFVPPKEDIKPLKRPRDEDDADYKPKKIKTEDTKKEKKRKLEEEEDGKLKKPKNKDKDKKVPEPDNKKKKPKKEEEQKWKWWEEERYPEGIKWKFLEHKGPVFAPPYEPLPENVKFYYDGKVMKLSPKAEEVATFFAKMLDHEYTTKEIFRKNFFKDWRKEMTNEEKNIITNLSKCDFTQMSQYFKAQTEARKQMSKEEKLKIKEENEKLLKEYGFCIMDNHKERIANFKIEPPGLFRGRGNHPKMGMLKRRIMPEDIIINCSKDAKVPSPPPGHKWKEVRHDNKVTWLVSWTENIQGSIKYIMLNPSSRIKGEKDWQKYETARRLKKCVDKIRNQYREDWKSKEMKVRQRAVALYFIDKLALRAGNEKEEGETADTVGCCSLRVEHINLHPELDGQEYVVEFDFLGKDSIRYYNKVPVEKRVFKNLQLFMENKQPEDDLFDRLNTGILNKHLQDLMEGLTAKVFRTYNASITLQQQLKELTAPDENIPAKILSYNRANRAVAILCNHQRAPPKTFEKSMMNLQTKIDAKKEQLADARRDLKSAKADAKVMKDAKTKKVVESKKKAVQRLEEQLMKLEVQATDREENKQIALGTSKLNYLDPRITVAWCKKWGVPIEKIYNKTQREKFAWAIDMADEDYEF
In short: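 Supercoiled pBR322 relaxed by Topo I with compound, incubated 30 min at 37 °C, stopped with 1% SDS dye, run on 1% agarose 1 h at 90 V in TAE, stained and imaged under UV; camptothecin as reference.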

[4] = system: Raji; experiment: Antiproliferative activity against human Raji cells after 48 hrs by MTT assay; type: functional, cell-based; in short: as §1
[5] = system: K562; experiment: Antiproliferative activity against human K562 cells after 48 hrs by MTT assay; type: functional, cell-based; conditions: K562, 48 h; in short: as §1
[6] = system: A549; experiment: Antiproliferative activity against human A549 cells after 48 hrs by MTT assay; type: functional, cell-based; conditions: A549, 48 h; in short: as §1
[7] = system: HEK293; experiment: Cytotoxicity against HEK293 cells after 48 hrs by MTT assay; type: cell-based; conditions: Homo sapiens, HEK293, 48 h
[8] = biological target: DNA topoisomerase 2-alpha (Homo sapiens, UniProt P11388); experiment: Inhibition of purified human topoisomerase 2-mediated relaxation of supercoiled pBR322 DNA at 50 uM incubated for 30 mins by agarose gel electrophoresis
In short: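 Reactions contained 0.2 μg supercoiled pBR322 in 50 mM Tris-HCl pH 8.0, 150 mM NaCl, 10 mM MgCl2, 0.5 mM DTT, 30 μg/ml BSA, normally 2 mM ATP (1, 2 or 4 mM in ATP-competition runs). Started with 1 U human Topo II, 30 min at 37 °C, stopped with sarcosyl buffer, run on 1% agarose 1.5 h at 75 V, gel-stained and imaged under UV.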

[9] = Antiproliferative activity against human MDA-MB-201 cells after 48 hrs by MTT assay; type: functional, cell-based; in short: as §1
[10] = Antiproliferative activity against human HL60 cells after 48 hrs by MTT assay; type: functional, cell-based; conditions: HL-60, 48 h; in short: as §1
[11] = system: HL-60; experiment: Resistance index, ratio of IC50 for human HL60/MX2 cells to IC50 for HL60 cells; type: functional
In short: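 Resistance index calculated as MTT-derived IC50 (48 h exposure, 0-50 μM, A570 readout) in HL-60/MX2 divided by IC50 in parental HL-60.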

DNA topoisomerase 2-alpha, sequence (P11388 whole entry): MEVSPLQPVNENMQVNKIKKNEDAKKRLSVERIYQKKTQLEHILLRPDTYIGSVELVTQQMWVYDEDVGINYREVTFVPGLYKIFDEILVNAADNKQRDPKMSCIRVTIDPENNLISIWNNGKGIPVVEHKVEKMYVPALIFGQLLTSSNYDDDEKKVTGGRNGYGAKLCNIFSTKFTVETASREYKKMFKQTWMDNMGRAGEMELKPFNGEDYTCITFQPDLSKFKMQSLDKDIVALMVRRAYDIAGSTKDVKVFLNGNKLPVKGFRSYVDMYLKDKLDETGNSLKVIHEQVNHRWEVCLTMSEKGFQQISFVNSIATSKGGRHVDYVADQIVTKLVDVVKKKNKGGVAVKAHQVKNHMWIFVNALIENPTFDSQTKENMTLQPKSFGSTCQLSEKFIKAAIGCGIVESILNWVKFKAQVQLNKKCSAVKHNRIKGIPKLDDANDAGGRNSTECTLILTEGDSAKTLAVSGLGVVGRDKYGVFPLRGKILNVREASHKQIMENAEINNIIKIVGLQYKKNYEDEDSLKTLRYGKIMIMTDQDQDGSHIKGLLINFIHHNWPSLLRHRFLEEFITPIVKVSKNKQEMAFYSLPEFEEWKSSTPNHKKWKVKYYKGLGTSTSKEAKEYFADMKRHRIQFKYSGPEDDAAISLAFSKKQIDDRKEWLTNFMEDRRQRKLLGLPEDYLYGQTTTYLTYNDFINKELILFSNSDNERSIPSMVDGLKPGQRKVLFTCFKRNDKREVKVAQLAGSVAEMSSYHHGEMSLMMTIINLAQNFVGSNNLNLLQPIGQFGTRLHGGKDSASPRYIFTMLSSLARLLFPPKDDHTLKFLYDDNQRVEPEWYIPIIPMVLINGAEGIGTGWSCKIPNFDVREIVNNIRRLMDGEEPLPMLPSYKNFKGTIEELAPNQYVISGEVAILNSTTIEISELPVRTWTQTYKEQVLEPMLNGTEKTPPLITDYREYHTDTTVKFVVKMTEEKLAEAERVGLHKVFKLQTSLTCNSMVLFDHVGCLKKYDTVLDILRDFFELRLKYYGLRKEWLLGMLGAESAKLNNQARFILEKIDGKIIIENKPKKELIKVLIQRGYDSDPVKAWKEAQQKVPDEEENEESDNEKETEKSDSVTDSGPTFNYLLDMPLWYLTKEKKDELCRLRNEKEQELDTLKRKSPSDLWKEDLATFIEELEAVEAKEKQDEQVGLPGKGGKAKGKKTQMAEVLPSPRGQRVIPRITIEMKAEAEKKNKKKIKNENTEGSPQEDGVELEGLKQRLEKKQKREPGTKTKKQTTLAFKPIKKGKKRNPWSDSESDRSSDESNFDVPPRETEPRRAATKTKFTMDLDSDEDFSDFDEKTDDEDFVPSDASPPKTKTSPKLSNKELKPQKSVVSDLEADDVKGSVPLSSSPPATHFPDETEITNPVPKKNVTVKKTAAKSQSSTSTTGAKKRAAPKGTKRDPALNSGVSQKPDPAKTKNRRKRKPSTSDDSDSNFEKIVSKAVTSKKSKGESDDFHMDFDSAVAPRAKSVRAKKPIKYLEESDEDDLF

Row | SMILES | IC50 [1] [µM] | IC50 [2] [µM] | inhibition [3] | IC50 [4] [µM] | IC50 [5] [µM] | IC50 [6] [µM] | IC50 [7] [µM] | inhibition [8] | IC50 [9] [µM] | IC50 [10] [µM] | Ratio IC50 [11]
1 | N#Cc1nc2c(-c3nc4ccccc4[nH]3)c(N)n(CCN3CCCC3)c2nc1C#N | > 50 | > 50 | inactive | > 50 | 6.48 | > 50 | 18.3 | inactive | > 50 | 4.76 | 
2 | N#Cc1nc2c(-c3nc4ccccc4o3)c(N)n(CCCN3CCCCC3)c2nc1C#N | 5.45 | 12.2 |  | 3.19 | > 50 | 8.67 | 19.2 | inactive | 32.2 | 3.82 | 1.4
3 | COc1ccc(CCn2c(N)c(-c3nc4ccccc4[nH]3)c3nc(C#N)c(C#N)nc32)cc1 | > 50 | > 50 | inactive | 2.78 | > 50 | > 50 | > 50 | inactive | > 50 | > 50 | 
4 | N#Cc1nc2c(-c3nc4ccccc4[nH]3)c(N)n(CCc3ccccc3)c2nc1C#N | > 50 | > 50 |  | 15.4 | > 50 | > 50 | > 50 | inactive | > 50 | > 50 | 
5 | N#Cc1nc2c(-c3nc4ccccc4[nH]3)c(N)n(CCCO)c2nc1C#N | > 50 | > 50 | inactive | > 50 | > 50 | > 50 | > 50 | inactive | > 50 | > 50 | 
6 | N#Cc1nc2c(-c3nc4ccccc4[nH]3)c(N)n(CCCNc3ccccc3)c2nc1C#N |  | 26.3 |  |  |  |  |  |  |  | 6.92 | 
7 | CCCn1c(N)c(-c2nc3ccccc3[nH]2)c2nc(C#N)c(C#N)nc21 | > 50 | > 50 | inactive | > 50 | > 50 | 1.97 | > 50 | inactive | > 50 | 45.2 | 
8 | CN(C)CCn1c(N)c(-c2nc3ccccc3s2)c2nc(C#N)c(C#N)nc21 | > 50 | > 50 | inactive | 1.96 | 8 | > 50 | 11.8 | inactive | > 50 | 1.67 | 
9 | N#Cc1nc2c(-c3nc4ccccc4[nH]3)c(N)n(CCCN3CCOCC3)c2nc1C#N | 5.57 | > 50 | inactive | 14.4 | 7.72 | > 50 | > 50 | inactive | > 50 | > 50 | 
10 | CCN(CC)CCCn1c(N)c(-c2nc3cc(Cl)ccc3[nH]2)c2nc(C#N)c(C#N)nc21 | 2.46 | 24.4 |  | 1.62 | 4.83 | > 50 | 8.42 | Active | 23.2 | 3.47 | 0.7
11 | CCCCn1c(N)c(-c2nc3ccccc3[nH]2)c2nc(C#N)c(C#N)nc21 | > 50 | > 50 | inactive | > 50 | > 50 | > 50 | > 50 | inactive | > 50 | > 50 | 
12 | CN(C)CCn1c(N)c(-c2nc3cc(Cl)ccc3[nH]2)c2nc(C#N)c(C#N)nc21 | > 50 | > 50 |  | 11.8 | 11.3 | > 50 | > 50 | inactive | > 50 | > 50 | 
13 | CN(C)CCn1c(N)c(-c2nc3ccccc3n2C)c2nc(C#N)c(C#N)nc21 | 4.68 | > 50 |  | 46.5 | > 50 | > 50 | > 50 | inactive | > 50 | > 50 | 
14 | N#Cc1nc2c(-c3nc4ccccc4[nH]3)c(N)n(CCO)c2nc1C#N | > 50 | > 50 | inactive | 5.52 | > 50 | > 50 | > 50 | inactive | > 50 | > 50 | 
15 | Cn1c(N)c(-c2nc3ccccc3[nH]2)c2nc(C#N)c(C#N)nc21 | > 50 | > 50 | inactive | > 50 | > 50 | > 50 | > 50 | inactive | > 50 | > 50 | 
16 | N#Cc1nc2c(-c3nc4ccccc4[nH]3)c(N)n(CCc3cc4ccccc4[nH]3)c2nc1C#N | > 50 | > 50 | inactive | > 50 | > 50 | > 50 | > 50 | inactive | > 50 | > 50 | 
17 | CN(C)CCCCn1c(N)c(-c2nc3cc(Cl)ccc3[nH]2)c2nc(C#N)c(C#N)nc21 | 0.58 | 3.12 |  | 0.95 | 1.93 | 12.1 | 4.73 | Active | 3.28 | 1.48 | 0.4
18 | CCN(CC)CCn1c(N)c(-c2nc3cc(Cl)ccc3[nH]2)c2nc(C#N)c(C#N)nc21 | 9.29 | > 50 |  | 31.5 | > 50 | > 50 | > 50 | inactive | > 50 | > 50 | 
19 | CCN(CC)CCn1c(N)c(-c2nc3ccccc3n2C)c2nc(C#N)c(C#N)nc21 | 3.25 | > 50 |  | 2.08 | > 50 | > 50 | 25.4 | inactive | > 50 | 8.8 | 0.4
20 | CN(C)CCCCCn1c(N)c(-c2nc3ccccc3[nH]2)c2nc(C#N)c(C#N)nc21 |  | 10.8 |  |  |  |  |  |  |  | 3.42 | 
21 | CCN(CC)CCCCn1c(N)c(-c2nc3cc(Cl)ccc3[nH]2)c2nc(C#N)c(C#N)nc21 | 1.77 | 3.64 |  | 0.72 | 1.27 | 2.27 | 3.86 | Active | 2.84 | 0.82 | 2.2
22 | CN(C)CCCn1c(N)c(-c2nc3cc(Cl)ccc3[nH]2)c2nc(C#N)c(C#N)nc21 | 5.31 | 16.5 |  | 3.11 | 10.7 | > 50 | 11.7 | Active | 28.1 | 2.93 | 1.8
23 | CN(C)CCCCn1c(N)c(C#N)c2nc(C#N)c(C#N)nc21 |  | > 50 |  |  |  |  |  | inactive |  | 12.9 | 
